High-throughput results deposited in PubChem by SRMLSC.
This is a sample that favours compounds with a hit; in the whole collection about 6.6% have one here.
PostGolgi yeast: growth inhibition of a yeast mutant, post-Golgi transport screen. post-Golgi transport phenotypic cell assay. inhibition, % at 10 µM. actives 0.9% (n = 98,000);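 also: yeast cells grown in 1536-well plates; yeast grown about 18 h at 30C before absorbance read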
Ecoli WT expand: blocks growth of wild type E. coli BW25113; OD600 absorbance; growth inhibition, % at 100 µM; actives 0.15% (n = 98,000); AID 710;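 active = growth inhibition above about 50% at one test dose, limit read from the data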;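 also: growth measured after 20 h incubation at 37 °C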
PostGolgi ctrl: yeast control strain growth, post-Golgi counter-screen | efflux-deficient yeast background strain, growth absorbance A615, 16 h | inhibition, % at 10 µM | actives 5% (n = 98,000) | AID 738
HER2 expr 66K: inhibitors of human Her2 kinase expression. P04626. SKBR-3 HER2 protein level, AlphaScreen, 18-24 h; active compounds read low. HER2 level % of control, % at 10 µM. actives 0.69% (n = 65,000). AID 645;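 active = HER2 level under 5% of the carrier-only control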;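 also: lower value means stronger loss of Her2 protein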
tolC growth inh: growth inhibitors of E. coli BW25113 tolC mutant. OD615. growth inhibition, % at 10 µM (by protocol). actives 2.2% (n = 65,000);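 active = growth inhibition at or above a cutoff equal to the mean over every tested compound plus 3 SD, cut at about 60% in these data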;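 also: growth measured after 20 h incubation at 37 °C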
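Test system: E. coli BW25113 ΔtolC::kan bacteria; incubation: 37 °C, 20 h exposure; medium: LB broth supplemented with 50 µg/mL kanamycin; read-out basis: percent growth inhibition; signal: A615 absorbance measurement; compound: 10 µM final, single dose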
Of the large screens only hits and unclear results are named; the others gave an inactive call; ! = not confirmed by another sample. Rule as the data show it, unless noted: active = inhibition above about 30%; inactive = the rest.

OCc1ccc(O)c2ncccc12	none (no result: HER2 expr 66K, tolC growth inh)
CCNc1sc(C(=O)c2cccs2)c(N)c1-c1nc2ccccc2s1	PostGolgi ctrl 36
O=C(Nc1cccc(Cl)c1)Nc1nccs1	Ecoli WT expand 77, tolC growth inh 69
COc1ccc(NC(=O)NCCCN2CCCC2=O)c(OC)c1	none (no result: HER2 expr 66K, tolC growth inh)
O=C(CSC1CC(=O)N(CC(c2ccccc2)c2ccccc2)C1=O)Nc1ccc(Cl)cc1 (configuration not stated)	PostGolgi ctrl 41 (no result: HER2 expr 66K, tolC growth inh)
Cc1cc(C(=O)N2CC(C)CC(C)C2)n(-c2ccccc2)n1 (configuration not stated)	PostGolgi ctrl 32.1
Cc1cc(Cl)ccc1OCc1nc(-c2ccc(O)cc2)n[nH]1	PostGolgi ctrl 96
O=C(Oc1c(CN2CCOCC2)cc(Cl)c2cccnc12)c1ccc(F)cc1	none
O=C1CC(N(C(=O)c2ccco2)c2cccc(Cl)c2)C(=O)N1c1cccc(Cl)c1 (configuration not stated)	none (no result: HER2 expr 66K, tolC growth inh)
COc1ccc(-n2nnc3c(SCC(=O)NCC4CCCO4)ncnc32)cc1 (configuration not stated)	HER2 expr 66K -0.9
CCOC(=O)N/N=C\c1ccc([N+](=O)[O-])o1	Ecoli WT expand 100.0 (no result: HER2 expr 66K, tolC growth inh)
Fc1ccc2c(c1)C(c1ccc(N3CCOCC3)cc1)=NNC(c1cccs1)=N2	PostGolgi ctrl 35.9 (no result: HER2 expr 66K, tolC growth inh)
Cc1ccc(CNC(=O)c2ccc(Cn3nc(C)c(Cl)c3C)o2)cc1	PostGolgi yeast 104.3, PostGolgi ctrl 100.5
CC(=O)c1c(C)[nH]c(C(=O)NCCN2CCC(C)CC2)c1C	none
COc1ccc(N(C(=O)Nc2ccc(Cl)cc2)C2=NCCC2)cc1	none
CCCc1nc(N2CCOCC2)c2sc(=S)n(-c3ccccc3)c2n1	none (no result: HER2 expr 66K, tolC growth inh)
CCOC(=O)CC(=O)CSc1nnc2c(n1)[nH]c1ccccc12	PostGolgi ctrl 45.0
CCN(CC)C(=O)c1csc(Nc2ccc(C)cc2)n1	HER2 expr 66K -19.6
CCN(CC)S(=O)(=O)c1ccc(C2CNC(=O)C2)cc1 (configuration not stated)	none
COc1cc2[nH]c(=S)n(CCCN3CCOCC3)c(=O)c2cc1OC	PostGolgi yeast 37.7
CC(=O)Nc1cccc(N2C(=O)CCC2=O)c1	PostGolgi ctrl 37.6 (no result: HER2 expr 66K, tolC growth inh)
COCCN1Cc2cccc(C(=O)NCc3cccnc3)c2C1=O	none
Cc1cc(C)c(O)c(-c2cc(C(=O)Nc3ccc(S(=O)(=O)N4CCOCC4)cc3)[nH]n2)c1	HER2 expr 66K -11, tolC growth inh 91
CC1Cc2ccccc2N1C(=O)CCn1c(=O)sc2ccccc21 (configuration not stated)	none (no result: PostGolgi yeast, Ecoli WT expand, PostGolgi ctrl)
COc1ccc2c(C=Nc3c(C)n(C)n(-c4ccccc4)c3=O)c(O)n(Cc3ccco3)c(=O)c2c1	PostGolgi ctrl 62.8!
Cc1ccc(C2(c3ccc(C)cc3)CC2C(=O)Nc2ccc([N+](=O)[O-])cc2O)cc1 (configuration not stated)	PostGolgi yeast 101.5, PostGolgi ctrl 90.8 (no result: HER2 expr 66K, tolC growth inh)
CC(=O)Nc1ccc(S(=O)(=O)Nc2cccc(-c3nc4ccccc4o3)c2)cc1	none (no result: HER2 expr 66K, tolC growth inh)
CCOC(=O)C1=C(c2ccccc2)NC(SCC(=O)Nc2cccc(C)c2)=C(C#N)C1c1ccco1 (configuration not stated)	none
Cc1cccc(-c2cc3nc4c(c(NCc5ccco5)n3n2)CCCC4)c1	PostGolgi ctrl 42.3 (no result: HER2 expr 66K, tolC growth inh)
COc1ccc(-c2n[nH]c(C)c2-c2ccc(Cl)cc2)c(O)c1OC	PostGolgi ctrl 51
O=C(CSc1ccccc1)Nc1ccc(S(=O)(=O)NCC2CCCO2)cc1 (configuration not stated)	none
CCN1CCCC1CNC(=O)C(=O)Nc1ccc(OC)cc1 (configuration not stated)	PostGolgi ctrl 42 (no result: HER2 expr 66K, tolC growth inh)
O=C(Cc1ccc(Cl)cc1)NCC(=O)N1CCCC1	none
CS(=O)(=O)N(CC(O)Cn1c2ccccc2c2ccccc21)c1ccccc1 (configuration not stated)	none
CC1(C)Cc2c(c(N3CCCC3)nc3sc4c(N5CCN(CCO)CC5)ncnc4c23)CO1	tolC growth inh 65
CCOC(=O)Cc1csc(NC(=O)COc2ccc3ccccc3c2)n1	none (no result: HER2 expr 66K, tolC growth inh)
O=C(NCc1ccccc1)C1C2C=CC3(CN(Cc4cccnc4)C(=O)C13)O2 (configuration not stated)	none
CCOC(=O)COc1cc2c(C(=O)OCC)c(C)oc2cc1Br	none
O=S(=O)(Nc1nc2ccccc2nc1NCc1ccco1)c1ccc(Cl)cc1	PostGolgi ctrl 38, tolC growth inh 96
Cc1ccc(N(CC(=O)Nc2cccc(C)c2)S(=O)(=O)c2cccc3nonc23)cc1	tolC growth inh 62
CCOC(=O)N1CCN(C(=O)c2nc3ccccc3s2)CC1	none
CC(=O)N1CCC(=NNS(=O)(=O)c2cccc([N+](=O)[O-])c2)CC1	none (no result: HER2 expr 66K, tolC growth inh)
Cc1ccccc1C1C(C#N)=C2N=C(N)c3c(sc4c3CCCCC4)N2C2=C1C(=O)CC(C)(C)C2 (configuration not stated)	none (no result: HER2 expr 66K, tolC growth inh)
CSc1cccc(NC(=O)C2CCCN2S(=O)(=O)c2ccc(Br)s2)c1 (configuration not stated)	none (no result: HER2 expr 66K, tolC growth inh)
Cc1onc(-c2c(F)cccc2Cl)c1C(=O)NCC1COc2ccccc2O1 (configuration not stated)	PostGolgi ctrl 36.5
